Tests used:
[1] = target: T1, Hepatitis C virus serine protease, NS3/NS4A (Hepatitis C virus, UniProt A3EZI9+D2K2A8); test: Inhibition of HCV GT-3a NS3/4a protease using Ac-DE-D(Edans)-EE-Abu-c-[COO]-AS-K(Dabcy1)-NH2 preincubated for 1 hr followed by substrate addition; type: protein-complex assay, Hepatitis C virus subtype 3a
[2] = target: T1, Hepatitis C virus serine protease, NS3/NS4A; test: Inhibition of HCV GT-1a NS3/4a protease using Ac-DE-D(Edans)-EE-Abu-c-[COO]-AS-K(Dabcy1)-NH2 preincubated for 1 hr followed by substrate addition; type: protein complex, Hepatitis C virus subtype 1a
Hepatitis C virus [3] = test: Antiviral activity against HCV genotype 1b infected in human Huh7 cells incubated for 96 hrs by luciferase assay; type: functional, organism-based, Hepacivirus hominis; conditions: Huh-7, 96 h
Summary of the method: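 Con1 (GT-1b) luciferase reporter replicon carrying the H77 (GT-1a) NS3 protease region, either WT or with A156T or D168A introduced by megaprimer mutagenesis. Cured Huh7 cells grown in DMEM with 10% heat-inactivated FBS and 0.1 mM non-essential amino acids. Cells electroporated with replicon RNA and kept with serially diluted inhibitor.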

Hepatitis C virus [4] = test: Antiviral activity against HCV genotype 1b harboring A156T mutant infected in human Huh7 cells incubated for 96 hrs by luciferase assay; type: functional, organism-based, Hepacivirus hominis; conditions: subtype 1b, Huh-7, 96 h
Summary of the method: (§1)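 Con1 (GT-1b) luciferase reporter replicon carrying the H77 (GT-1a) NS3 protease region, with the mutation introduced by megaprimer site-directed mutagenesis. Cured Huh7 cells were grown in DMEM with 10% heat-inactivated FBS and 0.1 mM non-essential amino acids, electroporated with replicon RNA transcripts, and kept with serially diluted inhibitor. EC50 was taken directly from the inhibition curves.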

Hepatitis C virus [5] = test: Antiviral activity against HCV genotype 1b harboring D168A mutant infected in human Huh7 cells incubated for 96 hrs by luciferase assay; type: functional, organism-based, Hepacivirus hominis; conditions: subtype 1b, Huh-7, 96 h; summary of the method: as §1
Hepatitis C virus [6] = test: Antiviral activity against HCV genotype 3a infected in human Huh7.5 cells incubated for 72 hrs by luciferase assay; type: functional, organism-based, Hepacivirus hominis; conditions: subtype 3a, Huh7.5, 72 h
Summary of the method: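 Huh7.5 cells stably harboring the GT-3a replicon S52/SG-Feo SHI, seeded at 8,000 cells/well. Cells lysed in 1X Passive Lysis Buffer and luciferase activity measured. EC50 taken from drug inhibition curves.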

[7] = Clearance in Sprague-Dawley rat at 5 mg/kg, iv measured after 0.25 to 24 hrs by LC-MS/MS analysis; type: ADME, organism-based; conditions: in vivo, time 0.25-24 hrs
[8] = Half life in Sprague-Dawley rat at 5 mg/kg, iv measured after 0.25 to 24 hrs by LC-MS/MS analysis; type: ADME, organism-based; conditions: in vivo, time 0.25-24 hrs
[9] = Volume of distribution at steady state in Sprague-Dawley rat at 5 mg/kg, iv measured after 0.25 to 24 hrs by LC-MS/MS analysis; type: ADME, organism-based; conditions: in vivo, time 0.25-24 hrs, read-out: Vdss
[10] = AUC(0 to 24 hrs) in Sprague-Dawley rat at 5 mg/kg, iv measured after 0.25 to 24 hrs by LC-MS/MS analysis; type: ADME, organism-based; set-up: route intravenous, dose 5 mg/kg, time 0.25-24 hrs; conditions: in vivo
[11] = Cmax in Sprague-Dawley rat at 10 mg/kg, po measured after 0.25 to 24 hrs by LC-MS/MS analysis; type: ADME, organism-based; set-up: route oral, time 0.25-24 hrs, dose 10 mg/kg; conditions: in vivo
[12] = Tmax in Sprague-Dawley rat at 10 mg/kg, po measured after 0.25 to 24 hrs by LC-MS/MS analysis; type: ADME, organism-based; conditions: in vivo, time 0.25-24 hrs
[13] = Half life in Sprague-Dawley rat at 10 mg/kg, po measured after 0.25 to 24 hrs by LC-MS/MS analysis; type: ADME, organism-based; conditions: in vivo, time 0.25-24 hrs
[14] = Oral bioavailability in Sprague-Dawley rat at 10 mg/kg measured after 0.25 to 24 hrs by LC-MS/MS analysis; type: ADME, organism-based; conditions: in vivo, time 0.25-24 hrs

Row | Structure (SMILES) | Ki [1] [nM] | Ki [2] [nM] | EC50 (Hepatitis C virus [3]) [nM] | EC50 (Hepatitis C virus [4]) [nM] | EC50 (Hepatitis C virus [5]) [nM] | EC50 (Hepatitis C virus [6]) [nM] | clearance [7] [mL/min/kg] | half-life [8] [h] | Vd [9] [L/kg] | AUC(0-t) [10] [µM·h] | Cmax [11] [nM] | Tmax [12] [h] | half-life [13] [h] | bioavailability [14] [%]
1 | COc1ccc2nc(C)c(O[C@@H]3C[C@H]4C(=O)N[C@]5(C(=O)NS(=O)(=O)C6(C)CC6)C[C@H]5/C=C/CCCCC[C@H](NC(=O)OC5C[C@@H]6C[C@@H]6C5)C(=O)N4C3)nc2c1 (some centres undefined) | 39 | 0.5 | 0.1 | 5.3 | 0.5 | 900 |  |  |  |  |  |  |  | 
2 | COc1ccc2nc(C)c(O[C@@H]3C[C@H]4C(=O)N[C@]5(C(=O)NS(=O)(=O)C6(C)CC6)C[C@H]5/C=C/CCCCC[C@H](NC(=O)OC5(C(F)(F)F)CCCC5)C(=O)N4C3)nc2c1 | 104 | 1.3 | 0.3 | 6.2 | 20 | 130 | 37 | 5.3 | 3.9 | 2.7 | 110 | 3 | 4.9 | 11
3 | COc1ccc2nc(O[C@@H]3C[C@H]4C(=O)N[C@]5(C(=O)NS(=O)(=O)C6(C)CC6)C[C@H]5/C=C/CCCCC[C@H](NC(=O)O[C@@H](C)C(C)C)C(=O)N4C3)c(C(F)(F)F)nc2c1 | 447 | 6.1 | 0.9 | 8.7 | 3.1 | 1500 |  |  |  |  |  |  |  | 
4 | COc1ccc2nc(O[C@@H]3C[C@H]4C(=O)N[C@]5(C(=O)NS(=O)(=O)C6(C)CC6)C[C@H]5/C=C/CCCCC[C@H](NC(=O)OC(C)(C)C(F)(F)F)C(=O)N4C3)c(C(F)(F)F)nc2c1 | 390 | 3.6 | 1 | 10 | 4.3 | 330 |  |  |  |  |  |  |  | 
5 | COc1ccc2nc(C)c(O[C@@H]3C[C@H]4C(=O)N[C@]5(C(=O)NS(=O)(=O)C6(C)CC6)C[C@H]5/C=C/CCCCC[C@H](NC(=O)OC5(C(F)(F)F)CCC5)C(=O)N4C3)nc2c1 | 96 | 1.5 | 0.3 | 5.9 | 25 | 310 |  |  |  |  |  |  |  | 
6 | COc1ccc2nc(C)c(O[C@@H]3C[C@H]4C(=O)N[C@]5(C(=O)NS(=O)(=O)C6(C)CC6)C[C@H]5/C=C/CCCCC[C@H](NC(=O)OC(C)(C)C)C(=O)N4C3)nc2c1 | 119 | 3.6 | 0.6 | 2.1 | 2.2 | 300 | 51 | 5.2 | 3.5 | 2.2 | 180 | 1.4 | 3 | 10
7 | COc1ccc2nc(O[C@@H]3C[C@H]4C(=O)N[C@]5(C(=O)NS(=O)(=O)C6(C)CC6)C[C@H]5/C=C/CCCCC[C@H](NC(=O)OC5(C(F)(F)F)CCC5)C(=O)N4C3)c(C(F)(F)F)nc2c1 | 133 | 2 | 1.4 | 5.1 | 7.8 | 900 |  |  |  |  |  |  |  | 
8 | COc1ccc2nc(O[C@@H]3C[C@H]4C(=O)N[C@]5(C(=O)NS(=O)(=O)C6(C)CC6)C[C@H]5/C=C/CCCCC[C@H](NC(=O)OC5(C(F)(F)F)CCCC5)C(=O)N4C3)c(C(F)(F)F)nc2c1 | 414 | 5.7 | 0.7 | 19 | 5.2 | 290 |  |  |  |  |  |  |  | 

— ChEMBL document CHEMBL4828740, “Discovery of Quinoxaline-Based P1-P3 Macrocyclic NS3/4A Protease Inhibitors with Potent Activity against Drug-Resistant Hepatitis C Virus Variants” (J Med Chem, 2021)
